Results: ChEMBL document CHEMBL1125653, “Synthesis and pharmacological evaluation of a major metabolite of ameltolide, a potent anticonvulsant” (1991)

Tests used:
Format in all cases: functional
Mus musculus [1] = assay: Anticonvulsant effect by maximal electroshock assay in mice after intravenous administration.
Outline: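 Male CF-1 mice, 18–26 g. Compounds dissolved in 2.5% ethanol–2.5% emulphor/water and injected into the tail vein 5 min before MES: 50 mA ac, 0.1 s, corneal electrodes. Absence of tonic hindlimb extension scored as protection. Groups of 12 mice per dose; ED50 with 95% confidence limits calculated from dose–effect data.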

[2] = Protective index measured as the ratio of HS ED50/MES ED50 values.
Outline: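 Ratio of oral horizontal-screen ED50 to oral MES ED50 in male CF-1 mice. Both ED50s were derived from groups of 12 mice given compound suspended in 5% acacia/water.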

Mus musculus [3] = assay: Anticonvulsant effect by maximal electroshock assay in mice after peroral administration.; settings: po
Outline: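 Male CF-1 mice, 18–26 g, fasted from food and water 1.5 h; compounds suspended in 5% acacia/water, given orally at 0.01 mL/g. Tested at each compound's time of peak effect. MES: 50 mA ac for 0.1 s via corneal electrodes; protection = no hindlimb tonic extension. Groups of 12 mice at several doses; ED50 and 95% confidence limits computed from dose–effect data.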

Mus musculus [4] = assay: Anticonvulsant effect by horizontal screen assay in mice after peroral administration.; settings: po, in the assay text read “Neurological impairment” for “Anticonvulsant effect”
Outline: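 Neurological impairment in previously trained male CF-1 mice (18–26 g) after oral dosing in 5% acacia/water (0.01 mL/g; 1.5 h food and water deprivation). Each mouse placed on a 13 × 13 cm no. 4 mesh wire screen, which was rotated 180°. Scored on whether it climbed back to the top within 1 min. Groups of 12 per dose; ED50 with 95% confidence limits.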

Mus musculus [5] = assay: Time to peak anticonvulsant effect was measured after oral dosing in mice.
Outline: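 Time to peak anticonvulsant effect in MES-tested male CF-1 mice after oral dosing (5% acacia/water suspension, 0.01 mL/g, 1.5 h fasted). Used to set the test time for the oral ED50 determinations.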

| Structure (SMILES) | ED50 (Mus musculus [1]) [mg/kg] | Protective index [2] | ED50 (Mus musculus [3]) [mg/kg] | ED50 (Mus musculus [4]) [mg/kg] | TPE (Mus musculus [5]) [h] |
| --- | --- | --- | --- | --- | --- |
| Cc1cccc(C)c1NC(=O)c1ccc(N)cc1 [AMELTOLIDE] | 19.9 | 13 | 1.4 | 23 | 0.5 |
| O=C1NC(=O)C(c2ccccc2)(c2ccccc2)N1 [PHENYTOIN] |  |  | 8.1 | 83.7 | 2 |
| Cc1cccc(CO)c1NC(=O)c1ccc(N)cc1 | 3.9 | 6 | 10.9 | 66 | 1 |
| CC(=O)Nc1ccc(C(=O)Nc2c(C)cccc2CO)cc1 | > 80 |  | > 100 |  | 1 |
| CC(=O)Nc1ccc(C(=O)Nc2c(C)cccc2C)cc1 | 19.9 | 21 | 4.7 | 96.4 | 2 |
